Measured values taken from ChEMBL document CHEMBL1151448, “Comparative antianaerobic activities of doripenem determined by MIC and time-kill analysis” (2008).

Experiments:
Assay type in all cases: functional
[1] = system: Clostridium perfringens; test: Antimicrobial activity against Clostridium perfringens isolated from intra-abdominal infection and pelvic inflammatory disease patients after 48 hrs by agar dilution method
Procedure, shortened: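 CLSI agar dilution on brucella blood agar supplemented with laked sheep blood, hemin and vitamin K. Inoculum about 1 × 10^5 CFU/spot, applied by Steers replicator. Plates incubated 48 h at 35°C in an anaerobic glove box. MIC is the concentration giving marked growth reduction versus the anaerobic control plate. Standard QC strains included in each run.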

[2] = system: Clostridioides difficile; test: Antimicrobial activity against Clostridium difficile isolated from intra-abdominal infection and pelvic inflammatory disease patients after 48 hrs by agar dilution method
Procedure, shortened: (§1)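 CLSI agar dilution on brucella blood agar supplemented with laked sheep blood, hemin and vitamin K. Inocula of about 1 × 10^5 CFU/spot were applied by Steers replicator, and plates were incubated 48 h at 35°C in an anaerobic glove box. MIC was the concentration giving marked growth reduction versus the anaerobic control plate. QC strains were included each run, and β-lactamase was detected by Cefinase disk.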

[3] = system: Bacteroides thetaiotaomicron; test: Antimicrobial activity against beta lactamase-positive Bacteroides thetaiotaomicron isolated from intra-abdominal infection and pelvic inflammatory disease patients after 48 hrs by time kill analysis
Procedure, shortened: (§2)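 The MIC was read by inspecting macrodilution time-kill tubes. Vials held prereduced brucella broth with 5% laked horse blood cells, hemin 5 μg/ml and vitamin K1 1 μg/ml. Final inoculum was 10^6–10^7 CFU/ml, prepared inside the anaerobe chamber. Vials were incubated 48 h at 35°C in a shaking water bath.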

[4] = system: Fusobacterium nucleatum; test: Antimicrobial activity against beta lactamase-positive Fusobacterium nucleatum isolated from intra-abdominal infection and pelvic inflammatory disease patients after 48 hrs by time kill analysis; procedure, shortened: as §2
[5] = system: Prevotella corporis; test: Antimicrobial activity against beta lactamase-positive Prevotella corporis isolated from intra-abdominal infection and pelvic inflammatory disease patients after 48 hrs by agar dilution method; procedure, shortened: as §1
[6] = system: Bacteroides fragilis; test: Antimicrobial activity against beta lactamase-positive Bacteroides fragilis isolated from intra-abdominal infection and pelvic inflammatory disease patients after 48 hrs by time kill analysis; procedure, shortened: as §2
[7] = system: [Clostridium] innocuum; test: Antimicrobial activity against Clostridium innocuum isolated from intra-abdominal infection and pelvic inflammatory disease patients after 48 hrs by agar dilution method; procedure, shortened: as §1
[8] = system: Prevotella disiens; test: Antimicrobial activity against beta lactamase-positive Prevotella disiens isolated from intra-abdominal infection and pelvic inflammatory disease patients after 48 hrs by agar dilution method; procedure, shortened: as §1
[9] = system: Finegoldia magna; test: Bactericidal activity against beta lactamase-positive Finegoldia magna isolated from intra-abdominal infection and pelvic inflammatory disease patients assessed as bacterial killing at 2 times MIC after 48 hrs by time kill analysis
Procedure, shortened: (§3)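 Anaerobic macrodilution time-kill. Inoculum from brucella blood plates, prepared and diluted in prereduced brucella broth inside the anaerobe chamber. Final 10^6 to 10^7 CFU/ml in prereduced brucella broth with 5% laked horse blood cells, 5 μg/ml hemin and 1 μg/ml vitamin K1. […] Shaken at 35°C for 48 h. Viable counts taken at 6, 12, 24 and 48 h. 99.9% kill taken as bactericidal.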

[10] = system: Parabacteroides distasonis; test: Antimicrobial activity against beta lactamase-positive Bacteroides distasonis isolated from intra-abdominal infection and pelvic inflammatory disease patients after 48 hrs by agar dilution method; procedure, shortened: as §1
[11] = system: Fusobacterium nucleatum; test: Antimicrobial activity against beta lactamase-positive Fusobacterium nucleatum isolated from intra-abdominal infection and pelvic inflammatory disease patients after 48 hrs by agar dilution method; procedure, shortened: as §1
[12] = system: Bacteroides ovatus; test: Antimicrobial activity against beta lactamase-positive Bacteroides ovatus isolated from intra-abdominal infection and pelvic inflammatory disease patients after 48 hrs by agar dilution method; procedure, shortened: as §1
[13] = system: Bacteroides thetaiotaomicron; test: Bactericidal activity against beta lactamase-positive Bacteroides thetaiotaomicron isolated from intra-abdominal infection and pelvic inflammatory disease patients assessed as bacterial killing at MIC after 24 hrs by time kill analysis
Procedure, shortened: (§4)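 Macrodilution time-kill in prereduced brucella broth with 5% laked horse blood, hemin 5 μg/ml and vitamin K1 1 μg/ml, at final inoculum 10^6–10^7 CFU/ml. […] Viable counts were taken at 6, 12, 24 and 48 h on plates incubated 48 h anaerobically. 99.9% kill was taken as bactericidal.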

[14] = system: Bacteroides thetaiotaomicron; test: Antimicrobial activity against beta lactamase-positive Bacteroides thetaiotaomicron isolated from intra-abdominal infection and pelvic inflammatory disease patients after 48 hrs by agar dilution method; procedure, shortened: as §1
[15] = system: Clostridioides difficile; test: Bactericidal activity against Clostridium difficile isolated from intra-abdominal infection and pelvic inflammatory disease patients assessed as bacterial killing at MIC after 24 hrs by time kill analysis; procedure, shortened: as §4
[16] = system: Anaerococcus prevotii; test: Antimicrobial activity against Anaerococcus prevotii isolated from intra-abdominal infection and pelvic inflammatory disease patients after 48 hrs by agar dilution method; procedure, shortened: as §1
[17] = system: Fusobacterium necrophorum; test: Antimicrobial activity against Fusobacterium necrophorum isolated from intra-abdominal infection and pelvic inflammatory disease patients after 48 hrs by agar dilution method; procedure, shortened: as §1
[18] = system: Fusobacterium mortiferum; test: Antimicrobial activity against beta lactamase-positive Fusobacterium mortiferum isolated from intra-abdominal infection and pelvic inflammatory disease patients after 48 hrs by agar dilution method; procedure, shortened: as §1
[19] = system: Clostridioides difficile; test: Bactericidal activity against Clostridium difficile isolated from intra-abdominal infection and pelvic inflammatory disease patients assessed as bacterial killing at 2 times MIC after 48 hrs by time kill analysis; procedure, shortened: as §4
[20] = system: Clostridium perfringens; test: Bactericidal activity against Clostridium perfringens isolated from intra-abdominal infection and pelvic inflammatory disease patients assessed as bacterial killing at 2 times MIC after 48 hrs by time kill analysis
Procedure, shortened: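 Time-kill in prereduced brucella broth with 5% laked horse blood cells, hemin and vitamin K1. […] Viable counts taken at 6, 12, 24 and 48 h, plates incubated 48 h anaerobically. Kill scored as 90%, 99% or 99.9%; 99.9% defines bactericidal.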

[21] = system: Porphyromonas asaccharolytica; test: Antimicrobial activity against Porphyromonas asaccharolyticus isolated from intra-abdominal infection and pelvic inflammatory disease patients after 48 hrs by agar dilution method; procedure, shortened: as §1
[22] = system: Fusobacterium varium; test: Antimicrobial activity against Fusobacterium varium isolated from intra-abdominal infection and pelvic inflammatory disease patients after 48 hrs by agar dilution method; procedure, shortened: as §1
[23] = system: Phocaeicola vulgatus; test: Antimicrobial activity against beta lactamase-positive Bacteroides vulgatus isolated from intra-abdominal infection and pelvic inflammatory disease patients after 48 hrs by agar dilution method; procedure, shortened: as §1
[24] = system: Fusobacterium nucleatum; test: Bactericidal activity against beta lactamase-positive Fusobacterium nucleatum isolated from intra-abdominal infection and pelvic inflammatory disease patients assessed as bacterial killing at 2 times MIC after 48 hrs by time kill analysis; procedure, shortened: as §3
[25] = system: Parvimonas micra; test: Antimicrobial activity against Micromonas micros isolated from intra-abdominal infection and pelvic inflammatory disease patients after 48 hrs by agar dilution method; procedure, shortened: as §1
[26] = system: Prevotella buccae; test: Antimicrobial activity against beta lactamase-positive Prevotella buccae isolated from intra-abdominal infection and pelvic inflammatory disease patients after 48 hrs by agar dilution method; settings: Segatella buccae; procedure, shortened: as §1
[27] = system: Prevotella melaninogenica; test: Antimicrobial activity against beta lactamase-positive Prevotella melaninogenica isolated from intra-abdominal infection and pelvic inflammatory disease patients after 48 hrs by agar dilution method; procedure, shortened: as §1

C[C@@H](O)[C@H]1C(=O)N2C(C(=O)O)=C(S[C@@H]3CN[C@H](C(=O)Nc4cccc(C(=O)O)c4)C3)[C@H](C)[C@H]12
0.03 µg/mL: MIC50 [5] | MIC90 [11] | MIC50 [25]
99%: Activity [9] | Activity [19] | Activity [20] | Activity [24]
0.25 µg/mL: MIC [6] | MIC90 [8]
≤ 0.016 µg/mL: MIC [11] | MIC50 [11] | MIC [16] | MIC [17] | MIC50 [17] | MIC [21]
0.008 µg/mL: MIC [4]
90%: Activity [13] | Activity [15]
2 µg/mL: MIC [7] | MIC50 [7] | MIC90 [12] | MIC90 [23]
4 µg/mL: MIC [2] | MIC50 [2]
0.5 µg/mL: MIC [3] | MIC [10] | MIC50 [10] | MIC [12] | MIC50 [12] | MIC [14] | MIC50 [14] | MIC90 [18]
0.06 µg/mL: MIC50 [1] | MIC90 [5] | MIC50 [8] | MIC [18] | MIC50 [18] | MIC [22] | MIC50 [22]
1 µg/mL: MIC90 [10] | MIC90 [14]
0.125 µg/mL: MIC90 [1] | MIC90 [17] | MIC90 [22] | MIC50 [23] | MIC90 [25] | MIC50 [26] | MIC90 [26]
8 µg/mL: MIC90 [2]

C[C@@H](O)[C@H]1C(=O)N2C(C(=O)O)=C(S[C@@H]3CN[C@H](CNS(N)(=O)=O)C3)[C@H](C)[C@H]12 [DORIPENEM]
99%: Activity [9] | Activity [19] | Activity [20] | Activity [24]
≤ 0.016 µg/mL: MIC [11] | MIC50 [11] | MIC [17] | MIC50 [17] | MIC [21] | MIC [25] | MIC50 [25]
0.03 µg/mL: MIC50 [1] | MIC90 [1] | MIC [5] | MIC50 [5] | MIC50 [27] | MIC90 [11] | MIC [16]
0.016 µg/mL: MIC [4]
4 µg/mL: MIC90 [2]
0.5 µg/mL: MIC50 [10] | MIC90 [14]
2 µg/mL: MIC50 [2]
0.125 µg/mL: MIC90 [8] | MIC50 [22] | MIC90 [22] | MIC90 [26]
0.06 µg/mL: MIC90 [5] | MIC50 [8] | MIC90 [27] | MIC90 [25] | MIC [26] | MIC50 [26]
90%: Activity [13] | Activity [15]
0.25 µg/mL: MIC [3] | MIC [6] | MIC [12] | MIC50 [12] | MIC [14] | MIC50 [14] | MIC90 [17] | MIC50 [18] | MIC50 [23]
1 µg/mL: MIC [7] | MIC50 [7] | MIC90 [10] | MIC90 [12] | MIC90 [18] | MIC90 [23]

C[C@@H](O)[C@H]1C(=O)N2C(C(=O)O)=C(SCCNC=N)C[C@H]12 [IMIPENEM ANHYDROUS]
0.125 µg/mL: MIC90 [1] | MIC90 [8]
0.03 µg/mL: MIC50 [5] | MIC [8] | MIC50 [8] | MIC50 [27] | MIC90 [27] | MIC50 [11] | MIC90 [11] | MIC [25] | MIC50 [25] | MIC [26] | MIC50 [26] | MIC90 [26]
8 µg/mL: MIC50 [2] | MIC90 [2]
1 µg/mL: MIC [7] | MIC50 [7] | MIC90 [10] | MIC50 [18] | MIC90 [18] | MIC50 [22] | MIC90 [22] | MIC90 [23]
0.5 µg/mL: MIC50 [10] | MIC90 [12] | MIC90 [14] | MIC50 [23]
90%: Activity [13] | Activity [15]
0.25 µg/mL: MIC [3] | MIC50 [12] | MIC [14] | MIC50 [14] | MIC90 [17]
0.016 µg/mL: MIC [4]
99%: Activity [9] | Activity [19] | Activity [20] | Activity [24]
0.06 µg/mL: MIC50 [1] | MIC90 [5] | MIC [6] | MIC90 [25]
≤ 0.016 µg/mL: MIC [16] | MIC [17] | MIC50 [17] | MIC [21]

C[C@@H](O)[C@H]1C(=O)N2C(C(=O)O)=C(S[C@@H]3CN[C@H](C(=O)N(C)C)C3)[C@H](C)[C@H]12 [MEROPENEM]
4 µg/mL: MIC90 [2]
90%: Activity [13] | Activity [15]
0.25 µg/mL: MIC [3] | MIC [12] | MIC50 [12] | MIC50 [14] | MIC90 [22] | MIC50 [23] | MIC90 [25]
2 µg/mL: MIC50 [2] | MIC50 [7]
0.125 µg/mL: MIC [6] | MIC90 [8] | MIC [10] | MIC50 [10] | MIC90 [17] | MIC50 [18] | MIC50 [22]
0.03 µg/mL: MIC50 [5] | MIC [8] | MIC50 [8] | MIC90 [11] | MIC [25] | MIC50 [25]
0.008 µg/mL: MIC [4]
99%: Activity [9] | Activity [19] | Activity [20] | Activity [24]
0.06 µg/mL: MIC90 [5] | MIC50 [27] | MIC [26] | MIC50 [26] | MIC90 [26]
≤ 0.016 µg/mL: MIC [1] | MIC50 [1] | MIC90 [1] | MIC [11] | MIC50 [11] | MIC [16] | MIC [17] | MIC50 [17] | MIC [21]
1 µg/mL: MIC90 [23]
0.5 µg/mL: MIC90 [10] | MIC90 [12] | MIC90 [14] | MIC90 [18]
